Assay results: ChEMBL document CHEMBL1152305, “Synthesis and ribonucleotide reductase inhibitory activity of thiosemicarbazones” (Bioorg Med Chem Lett, 2008)
pIC50: −log10 of the molar value.

Test: Inhibition of human recombinant ribonucleotide reductase expressed in BL21 (DE3) bacteria assessed as conversion of [3H]CDP to [3H]dCDP
Outline: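 Recombinant human hRRM1 and hRRM2 subunits (BL21(DE3) expression, Ni(II) affinity purified) preincubated together with compound at room temperature 30 min, 1% v/v DMSO final. Phosphodiesterase dephosphorylation, HPLC radio-flow separation of cytidine/deoxycytidine. IC50 from nonlinear fit versus DMSO control; three tests in duplicate.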

Question: With `COc1cc(/C=N/NC(=S)Nc2ccccc2)ccc1O` as the compound, how does the pIC50 read?
Answer: < 3.30

Question: With `Oc1ccc(/C=N/NC(=S)Nc2ccc(Cl)cc2)cc1` as the compound, how does the pIC50 read?
Answer: 3.54

Question: With `Oc1ccc(/C=N/NC(=S)Nc2ccc(O)cc2)cc1` as the compound, how does the pIC50 read?
Answer: 4.36

Question: With `Oc1ccc(/C=N/NC(=S)Nc2ccccc2)cc1` as the compound, how does the pIC50 read?
Answer: 3.62

Question: With `S=C(N/N=C/c1ccco1)Nc1ccc(Cl)cc1` as the compound, how does the pIC50 read?
Answer: < 3.30

Question: With `COc1cc(/C=N/NC(=S)Nc2ccc(Cl)cc2)ccc1O` as the compound, how does the pIC50 read?
Answer: < 3.30

Question: With `Oc1ccccc1/C=N/NC(=S)Nc1ccc(Cl)cc1` as the compound, how does the pIC50 read?
Answer: < 3.30

Question: With `Cc1ccccc1NC(=S)N/N=C/c1ccc(O)cc1` as the compound, how does the pIC50 read?
Answer: 4.44

Question: With `Oc1ccc(/C=N/NC(=S)Nc2ccccc2Cl)cc1` as the compound, how does the pIC50 read?
Answer: 4.33

Question: With `Cc1cccc(NC(=S)N/N=C/c2ccc(O)cc2)c1` as the compound, how does the pIC50 read?
Answer: 4.52

Question: With `O=[N+]([O-])c1ccccc1NC(=S)N/N=C/c1ccc(O)cc1` as the compound, how does the pIC50 read?
Answer: 4.41

Question: With `O=[N+]([O-])c1ccc(NC(=S)N/N=C/c2ccc(O)cc2)cc1` as the compound, how does the pIC50 read?
Answer: 4.35

Question: With `Oc1ccc(/C=N/NC(=S)Nc2cccc(Cl)c2)cc1` as the compound, how does the pIC50 read?
Answer: 4.53

Question: With `Oc1ccccc1/C=N/NC(=S)Nc1ccccc1` as the compound, how does the pIC50 read?
Answer: < 3.30

Question: With `Oc1ccc(/C=N/NC(=S)Nc2ccccc2O)cc1` as the compound, how does the pIC50 read?
Answer: 4.53

Question: With `Oc1ccc(/C=N/NC(=S)Nc2cccc(O)c2)cc1` as the compound, how does the pIC50 read?
Answer: 4.54

Question: With `S=C(N/N=C/c1cccs1)Nc1ccc(Cl)cc1` as the compound, how does the pIC50 read?
Answer: < 3.30

Question: With `Cc1ccc(NC(=S)N/N=C/c2ccc(O)cc2)cc1` as the compound, how does the pIC50 read?
Answer: 4.85

Question: With `COc1ccccc1NC(=S)N/N=C/c1ccc(O)cc1` as the compound, how does the pIC50 read?
Answer: 4.38

Question: With `NC(=O)NO` [HYDROXYUREA] as the compound, how does the pIC50 read?
Answer: 3.83

Question: With `NC(=S)N/N=C/c1ncccc1N` [TRIAPINE] as the compound, how does the pIC50 read?
Answer: 5.65
